The results in this text go back to the RNAGym collection of RNA variant scans (doi:10.1126/science.aae0568).

Variants at the floor of the assay were thinned out.

B1: tRNA (parent)
chain: GUUCCGUUGGCGUAAUGGUAACGCGUCUCCCUCCUAAGGAGAAGACUGCGGGUUCGAGUCCCGUACGGAACG

This data set covers variants of B1. In words: yeast fitness relative to wild type (ratio to wild type); higher = fitter; tRNA-Arg(CCU), competitive growth, 37 C, YPD. Summed up: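 Genotype frequency changes were the basis for Darwinian fitness relative to wild type. The frequencies came from 100-nucleotide paired-end sequencing of gene amplicons from the start population and each end population of pooled yeast strains with tRNA-Arg(CCU) gene variants at the native locus. Competition ran in YPD at 37°C for 24 hours in six replicates, genotypes needed ≥ 100 starting reads, and estimates < 0.5 were set to 0.5.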
For the variant GUUCCGUUGGCGUACUGGUAACGCGUUUCCCUCCUAAGGAGAAGACUGCGGGUUCGAGUCCUGUACGGAACG [A15C C27U C62U], the yeast fitness is at most 0.5.

For the variant GUUCCGUUGGCGUACUGGUAACGCGUUUCCCUCCUAAGGAGAAGACUGCGGGUUCGAGUCCCAUACGGAACG [A15C C27U G63A], the yeast fitness is at most 0.5.

On to GUUCCGUUGGCGUACUGGUAAAGCCUCACCCUCCUUAGGAGAAGACUGCGGGUUCGCGUCCCGUCCGCAACG [A15C C22A G25C U28A A36U A57C A65C G68C], for which the yeast fitness stood at 0.568.

Take GUUCCGUUGGCGUACUGGUAACGCGUCUUCUUCCUAAGGAGAAGACUGCGGGUUCGAGUCCCGUACCGAACG [A15C C29U C31U G67C]: the yeast fitness is 0.591.

With GUUCCGUUGGCGUACUGGUAACGCGUCUUCCUCCUAAGCAGUAGACUGCUCGUUCGAGUCCCAUUCGGAACG [A15C C29U G39C A42U G50U G51C G63A A65U], the yeast fitness is at most 0.5.

Turning to GUUCCGUUGGCGUACUGGUGUCGCGUCUCCCUCCUAAGGAGAAGACUGCGGGUUCGAGUCCCGUAGGGAACG [A15C A20G A21U C66G], the yeast fitness was at most 0.5.

Take GUUCCGUUGGCGUACUGGUAACGCGUCUCCCUCCUAAGGUGAAGACUGCGGGUUCGAGUCCCGUACGGAACG [A15C A40U]: the yeast fitness was found to be 0.833.

On to GUUCCGUUGGCGUACUGGUUACGCGUCUCCGUCCUAAGGAGAAGACUGCGGGUUCGAGUCCAGUACGGAACG [A15C A20U C31G C62A], for which the yeast fitness was at most 0.5.

Turning to GUUCCGUUGGCGUACUGGUAACGCGUCUCACUCAUAAGGAGCAGACUGCGGGUUCAUGUCCCGUACGGAACG [A15C C30A C34A A42C G56A A57U], the yeast fitness was at most 0.5.

Take GUUCCGUUGGCGUACUGGUAACGCGUCUCACUCCUAAGGAGAAGACUGCGGGUUCGAGUCCCGUACGGAACG [A15C C30A]: the yeast fitness is 0.666.

Take GUUCCGUUGGCGUACUGGUAAGGCGUCUCCCUCCUAAGGAGACGACUGCGGCUUCGAGUCCCGUACGGAACG [A15C C22G A43C G52C]: the yeast fitness is at most 0.5.

With GUUCCGUUGGCGUACUGGUAACGCGUUACCCUCCUAAGGUGAAGACUGCGGGUUCGAGUCCCGUACGGAACG [A15C C27U U28A A40U], the yeast fitness was at most 0.5.

Regarding GUUCCGUUGGCGUACUGGUAUCGCGUCUCCCUCCUAAGAAGAAGACUGCGGGUUCGAGUCCCGUACGGAACG [A15C A21U G39A], the yeast fitness was at most 0.5.

As to GUUCCGUUGGCGUACUGGUAACGCGUCUCCCUCCUAAGGAGAAGACUGCGGGUUCGCGUCCCGUACGGAACG [A15C A57C], the yeast fitness was at most 0.5.

For GUUCCGUUGGCGUACUGGUAACGCGUCUCCCUCCUUAGAAGAAGACUGCGGGUUCGAGUCCCGUACGGAACG [A15C A36U G39A], the yeast fitness is at most 0.5.

Regarding GUUCCGUUGGCGUACUGGUAACGCGUCUCCCUCCUAAGGAGAAGACUGCGGGUUCGAGUCCCGUACGGACCG [A15C A70C], the yeast fitness amounted to 0.751.

Take GUUCCGUUGGCGUACUGGUAACGCGUCUCCCUCCUUAGGAGAAGACUGCGGGUUCGAGUCCCGUACGGAACG [A15C A36U]: the yeast fitness was determined as 0.633.

In the case of GUUCCGUUGGCGUACUGGUAACGCGUCUUCCUCCUAAGCAGUAGACUCCUCGUUCGAGUCCCGUUCGGAACG [A15C C29U G39C A42U G48C G50U G51C A65U], the yeast fitness is at most 0.5.

With GUUCCGUUGGCGUACUGGUAACGCGUCUCCCUCCUUAGGAGAAGAGUGCGGGUUCAAGUACGGUAAGGAACG [A15C A36U C46G G56A C60A C62G C66A], the yeast fitness was at most 0.5.

GUUCCGUUGGCGUACUGGUAACGCGUCUUCCUCCUAAGGAGAAGACUGCGGGUUCGAGUCCCGUACGCAACG [A15C C29U G68C]: the yeast fitness is at most 0.5.

Regarding GUUCCGUUGGCGUACUGGUAACGUGUCUCCCUCCUAAGGAGAAGACUGCGGGUUCGAGUCCCGUAUGGAACG [A15C C24U C66U], the yeast fitness is at most 0.5.

Take GUUCCGUUGGCGUACUGGUAACGCGUCUCCCUCCUUAGGAGAAGACUGCGGGUUCGAGUCCCGUACGGUACG [A15C A36U A69U]: the yeast fitness came to 0.509.

As for GUUCCGUUGGCGUACUGGUAACGCGUAUCCCUCCUAAGGAGAAGACUGCGGGUUCGAGUCCCGUACGGAACG [A15C C27A], the yeast fitness was found to be 0.554.

With GUUCCGUUGGCGUACUGGUCACGCGUCUCCCUCCUAAGCAGAAGACUGCGGGUUCGAGUCCCGUACGGCACG [A15C A20C G39C A69C], the yeast fitness was at most 0.5.

On to GUUCCGUUGGCGUACUGGUGACGCGUCUCCCUCCUAAGGAGAAGACUGCGGGUUCGAGUCCCGUGCGGAACG [A15C A20G A65G], for which the yeast fitness was at most 0.5.

For the variant GUUCCGUUGGCGUACUGGUAAAGCGUCUCCCUCCUAAGGAGAAGACUGCGGGUUCGAGUCCCGUACGGAACG [A15C C22A], the yeast fitness was 0.697.

On to GUUCCGUUGGCGUACUGGUAACGCGUCUCCCUCCUUAGGAGAAGACUGCGGGUUCGAGUCCCGUCCGGAACG [A15C A36U A65C], for which the yeast fitness worked out at 0.54.

Turning to GUUCCGUUGGCGUACUGGUAACGCGUCUCCCUCCUGAGGAGAAGACCGCGGGUUAGAGUCCCGUACGGAACG [A15C A36G U47C C55A], the yeast fitness is at most 0.5.

Turning to GUUCCGUUGGCGUACUGGUAACGCGUCUGGCUCCUAAGGAGAAGACCGCGGGUUCGAGUCCCGUACGGAACG [A15C C29G C30G U47C], the yeast fitness is at most 0.5.

In the case of GUUCCGUUGGCGUACUGGUAACGCGUCUCCCUCCUAAGGAGAUGACUGCGGGUUCGAGUCCCGUACAGAACG [A15C A43U G67A], the yeast fitness turned out to be 0.535.

As for GUUCCGUUGGCGUACUGGUAACGCGUCUCCCUCCUAAGGAGAGGAAUGCGGGUUCGAGUCCCGUACGAAACG [A15C A43G C46A G68A], the yeast fitness is at most 0.5.

For the variant GUUCCGUUGGCGUACUGGUAACGCGUCUCCCUCCUUAGGAGGAGACUGCGGGUUCGAGCACCGUACGGAACG [A15C A36U A42G U59C C60A], the yeast fitness is at most 0.5.

For the variant GUUCCGUUGGCGUACUGGUAGUGCGUCUCCCUCCUAAGGAGAAGACUGUGGGCUCGAGUCCCGUACGGAACG [A15C A21G C22U C49U U53C], the yeast fitness is at most 0.5.

With GUUCCGUUGGCGUACUGGUGACGCGUCUCCCUCCUAAGGAGAAGACUGCGGGUUCGAGUCCCGUACGGACCG [A15C A20G A70C], the yeast fitness came out at 0.6.

With GUUCCGUUGGCGUACUGGUAACGAGUCUCCCUCCUAAGGAGAAGACUGCGGGCUCGAGUCCCGUACGGAACG [A15C C24A U53C], the yeast fitness was at most 0.5.

On to GUUCCGUUGGCGUACUGGUAUCGCGUCUCCCUCCUAAGGAGAAGACUGCGGGUUCGAGUCCUGUACGGAACG [A15C A21U C62U], for which the yeast fitness is 0.53.

Turning to GUUCCGUUGGCGUACUGGUAACGCGUUUCUCGCCAACGGAGAAGACUGCGGGUUCGUGUCCCGUACGGAACG [A15C C27U C30U U32G U35A A37C A57U], the yeast fitness was at most 0.5.

GUUCCGUUGGCGUACUGGUAAAGCGUCUCCAUCCUAACGAGAAGACUGCGGGUUCGACUCCCGUACGGAACG [A15C C22A C31A G38C G58C]: the yeast fitness stood at 0.542.
